Test results taken from ChEMBL document CHEMBL4765349, “Design, synthesis and biological evaluation of novel N-sulfonylamidine-based derivatives as c-Met inhibitors via Cu-catalyzed three-component reaction” (Eur J Med Chem, 2020).

Columns and labels:
[1] = Toxicity in Balb/c mouse assessed as no abnormality at 100 to 200 mg/kg, ip measured after 15 days; type: organism-based; conditions: in vivo, 360 h, dose 100-200 mg/kg, time 15 day
In short: (§1)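 Acute toxicity in 8-week-old male BALB/c mice, randomized into groups of n = 10. Single intraperitoneal dose on day 0 of vehicle or 100, 200, 300 or 400 mg/kg, plus an untreated control group. Mice watched for 15 days for deaths, abnormalities, anaphylactic or allergic reactions and body weight loss.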

HUVEC = assay: cells; conditions: Homo sapiens, 72 h
[2] = Toxicity in Balb/c mouse assessed as anaphylactic response at 100 to 200 mg/kg, ip measured after 15 days; type: organism-based; conditions: in vivo, 360 h, dose 100-200 mg/kg, time 15 day; in short: as §1
A549 [3] = assay: Induction of apoptosis in human A549 cells assessed as late apoptosis at 1 uM measured after 12 hrs by Annexin V-FITC/ Propidium iodide stain based flow cytometry assay relative to control; type: functional
In short: (§2)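 Cells double-stained with FITC-annexin V and propidium iodide, then flow cytometry gave the percentages of early and late apoptotic cells.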

[4] = molecular target: Macrophage-stimulating protein receptor (Homo sapiens, UniProt Q04912); assay: Inhibition of Ron (unknown origin) using poly (Glu, Tyr)4:1 as substrate in presence of ATP measured after 30 mins by HTRF assay
In short: (§3)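 Kinase inhibition measured by homogeneous time-resolved fluorescence (HTRF) across a panel of Ron, ALK and other tyrosine kinases, with IC50 as the read-out.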

[5] = Half life in Balb/c mouse at 2 mg/kg, iv measured after 24 hrs by LC/MS/MS analysis; type: ADME, organism-based; conditions: in vivo
In short: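 BALB/c mice dosed once orally at 8 mg/kg or intravenously at 2 mg/kg. Plasma concentration followed over time, and Cmax, Tmax, AUC0-∞, elimination half-life, clearance and oral bioavailability were derived from it.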

[6] = Selectivity index, ratio of IC50 for human FHC cells assessed as inhibition of cell proliferation to IC50 of HT-29 cells assessed as inhibition of cell proliferation; type: toxicity; conditions: FHC cells versus HT-29 cells, read-out: Selectivity Index
[7] = Toxicity in Balb/c mouse assessed as survival rate at 200 mg/kg, ip measured after 15 days; type: organism-based; conditions: in vivo, time 15 day
In short: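 Acute toxicity: 8-week-old male BALB/c mice, randomized in groups of n = 10, given a single intraperitoneal injection on day zero (vehicle only, 100, 200, 300 or 400 mg/kg). A further untreated group served as normal control. Survival on day 15 was reported as a percentage.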

[8] = molecular target: Mast/stem cell growth factor receptor Kit (Homo sapiens, UniProt P10721); assay: Inhibition of c-Kit (unknown origin) using poly (Glu, Tyr)4:1 as substrate in presence of ATP measured after 30 mins by HTRF assay; in short: as §3
[9] = molecular target: Platelet-derived growth factor receptor alpha (Homo sapiens, UniProt P16234); assay: Inhibition of PDGFR alpha (unknown origin) using poly (Glu, Tyr)4:1 as substrate in presence of ATP measured after 30 mins by HTRF assay; in short: as §3
A549 [10] = assay: Induction of apoptosis in human A549 cells assessed as early apoptosis at 1 uM measured after 12 hrs by Annexin V-FITC/ Propidium iodide stain based flow cytometry assay relative to control; type: functional; in short: as §2
[11] = molecular target: Vascular endothelial growth factor receptor 3 (Homo sapiens, UniProt P35916); assay: Inhibition of FLT-4 (unknown origin) using poly (Glu, Tyr)4:1 as substrate in presence of ATP measured after 30 mins by HTRF assay; in short: as §3
[12] = molecular target: T1, Receptor-type tyrosine-protein kinase FLT3 (Homo sapiens, UniProt P36888); assay: Inhibition of FLT-3 (unknown origin) using poly (Glu, Tyr)4:1 as substrate in presence of ATP measured after 30 mins by HTRF assay
T1 sequence (P36888 whole entry): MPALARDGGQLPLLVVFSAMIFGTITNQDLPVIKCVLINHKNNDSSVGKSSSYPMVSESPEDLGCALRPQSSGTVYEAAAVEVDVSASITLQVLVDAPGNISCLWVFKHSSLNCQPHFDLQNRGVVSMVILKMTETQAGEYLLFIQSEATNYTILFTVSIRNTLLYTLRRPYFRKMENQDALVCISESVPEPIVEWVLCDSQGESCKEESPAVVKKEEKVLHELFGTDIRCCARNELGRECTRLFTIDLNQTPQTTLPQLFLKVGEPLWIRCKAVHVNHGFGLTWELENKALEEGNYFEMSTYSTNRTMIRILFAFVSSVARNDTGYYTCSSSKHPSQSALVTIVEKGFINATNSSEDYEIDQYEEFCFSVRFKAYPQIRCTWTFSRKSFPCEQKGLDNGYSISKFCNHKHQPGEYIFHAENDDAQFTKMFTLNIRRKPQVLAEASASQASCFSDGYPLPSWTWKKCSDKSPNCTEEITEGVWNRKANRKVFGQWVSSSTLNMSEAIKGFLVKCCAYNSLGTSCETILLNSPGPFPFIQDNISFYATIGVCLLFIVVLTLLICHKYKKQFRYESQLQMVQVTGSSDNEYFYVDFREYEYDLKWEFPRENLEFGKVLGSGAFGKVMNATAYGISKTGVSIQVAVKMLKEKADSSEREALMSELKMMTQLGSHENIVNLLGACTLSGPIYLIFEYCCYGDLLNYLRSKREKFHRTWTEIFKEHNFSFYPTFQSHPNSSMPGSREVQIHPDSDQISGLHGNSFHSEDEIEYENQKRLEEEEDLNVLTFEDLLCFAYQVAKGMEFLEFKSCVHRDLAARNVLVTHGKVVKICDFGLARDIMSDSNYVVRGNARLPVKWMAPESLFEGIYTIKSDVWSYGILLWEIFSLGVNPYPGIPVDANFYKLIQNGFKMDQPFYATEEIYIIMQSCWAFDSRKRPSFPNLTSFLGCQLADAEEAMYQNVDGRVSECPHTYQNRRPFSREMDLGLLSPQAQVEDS

Chain of Macrophage-stimulating protein receptor (Q04912 25-304 limits assumed): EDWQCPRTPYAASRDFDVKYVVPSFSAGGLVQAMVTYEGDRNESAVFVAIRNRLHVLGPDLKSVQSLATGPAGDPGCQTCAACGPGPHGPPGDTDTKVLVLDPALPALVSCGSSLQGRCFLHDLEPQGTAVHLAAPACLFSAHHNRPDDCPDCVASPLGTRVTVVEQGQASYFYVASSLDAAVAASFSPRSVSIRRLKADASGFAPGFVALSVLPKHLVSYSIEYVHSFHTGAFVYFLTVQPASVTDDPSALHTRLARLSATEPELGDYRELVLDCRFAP
Chain of Macrophage-stimulating protein receptor (Q04912 310-1400 limits assumed): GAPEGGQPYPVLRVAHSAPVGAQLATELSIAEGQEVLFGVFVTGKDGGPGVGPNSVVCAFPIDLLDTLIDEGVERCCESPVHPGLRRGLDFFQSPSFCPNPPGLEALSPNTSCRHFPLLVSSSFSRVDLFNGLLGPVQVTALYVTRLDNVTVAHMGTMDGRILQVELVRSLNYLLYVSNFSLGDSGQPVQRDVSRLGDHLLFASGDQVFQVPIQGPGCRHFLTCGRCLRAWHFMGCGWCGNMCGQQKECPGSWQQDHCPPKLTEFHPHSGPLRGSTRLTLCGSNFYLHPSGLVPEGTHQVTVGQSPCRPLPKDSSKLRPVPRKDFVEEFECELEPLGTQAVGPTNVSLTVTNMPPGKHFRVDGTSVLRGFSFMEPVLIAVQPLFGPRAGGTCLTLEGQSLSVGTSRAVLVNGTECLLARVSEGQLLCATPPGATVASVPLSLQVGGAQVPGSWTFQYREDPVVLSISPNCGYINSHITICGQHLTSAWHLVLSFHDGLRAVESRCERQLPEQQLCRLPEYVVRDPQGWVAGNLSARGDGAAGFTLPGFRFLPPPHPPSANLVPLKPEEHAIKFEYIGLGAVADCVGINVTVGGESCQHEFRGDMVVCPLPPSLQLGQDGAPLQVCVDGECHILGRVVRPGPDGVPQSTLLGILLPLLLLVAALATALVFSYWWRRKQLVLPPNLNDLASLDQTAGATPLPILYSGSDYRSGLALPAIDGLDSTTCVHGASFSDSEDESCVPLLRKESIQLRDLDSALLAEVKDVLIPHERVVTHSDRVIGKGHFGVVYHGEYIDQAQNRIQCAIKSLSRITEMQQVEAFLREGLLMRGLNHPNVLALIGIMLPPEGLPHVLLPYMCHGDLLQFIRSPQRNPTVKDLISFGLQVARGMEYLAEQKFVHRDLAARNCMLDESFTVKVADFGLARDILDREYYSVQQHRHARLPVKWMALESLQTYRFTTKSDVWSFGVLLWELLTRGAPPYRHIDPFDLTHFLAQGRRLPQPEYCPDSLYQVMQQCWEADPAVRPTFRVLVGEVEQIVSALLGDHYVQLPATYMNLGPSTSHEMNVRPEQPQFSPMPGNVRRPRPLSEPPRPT
Chain of Platelet-derived growth factor receptor alpha (P16234 whole entry): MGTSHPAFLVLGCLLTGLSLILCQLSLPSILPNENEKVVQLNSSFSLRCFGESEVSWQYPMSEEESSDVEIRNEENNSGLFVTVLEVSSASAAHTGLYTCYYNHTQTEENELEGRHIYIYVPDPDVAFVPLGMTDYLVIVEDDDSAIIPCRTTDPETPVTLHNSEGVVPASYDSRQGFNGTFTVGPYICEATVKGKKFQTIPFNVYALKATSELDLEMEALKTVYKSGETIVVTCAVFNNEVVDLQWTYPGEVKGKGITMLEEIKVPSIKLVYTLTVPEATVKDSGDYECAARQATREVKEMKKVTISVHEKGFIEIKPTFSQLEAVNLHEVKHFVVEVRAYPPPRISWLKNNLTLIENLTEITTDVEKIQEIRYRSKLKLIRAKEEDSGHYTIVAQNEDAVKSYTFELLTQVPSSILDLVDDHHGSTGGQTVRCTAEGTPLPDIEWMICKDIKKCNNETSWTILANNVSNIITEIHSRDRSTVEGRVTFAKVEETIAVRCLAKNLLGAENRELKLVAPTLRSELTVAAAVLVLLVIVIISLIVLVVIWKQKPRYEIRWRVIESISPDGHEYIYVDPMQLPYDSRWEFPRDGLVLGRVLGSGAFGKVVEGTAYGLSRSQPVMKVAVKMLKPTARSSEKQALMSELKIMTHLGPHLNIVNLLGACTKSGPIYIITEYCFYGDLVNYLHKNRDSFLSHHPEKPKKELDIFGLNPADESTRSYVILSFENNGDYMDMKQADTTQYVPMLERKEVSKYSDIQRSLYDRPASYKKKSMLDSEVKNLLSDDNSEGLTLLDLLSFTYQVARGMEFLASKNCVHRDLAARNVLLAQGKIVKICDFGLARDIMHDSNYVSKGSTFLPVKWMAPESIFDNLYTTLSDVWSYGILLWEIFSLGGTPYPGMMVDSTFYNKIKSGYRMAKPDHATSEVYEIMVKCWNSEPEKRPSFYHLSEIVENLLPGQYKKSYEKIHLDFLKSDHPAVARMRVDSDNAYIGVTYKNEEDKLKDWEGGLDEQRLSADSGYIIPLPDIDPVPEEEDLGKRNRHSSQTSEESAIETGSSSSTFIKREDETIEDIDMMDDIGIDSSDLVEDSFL
Chain of Mast/stem cell growth factor receptor Kit (P10721 whole entry): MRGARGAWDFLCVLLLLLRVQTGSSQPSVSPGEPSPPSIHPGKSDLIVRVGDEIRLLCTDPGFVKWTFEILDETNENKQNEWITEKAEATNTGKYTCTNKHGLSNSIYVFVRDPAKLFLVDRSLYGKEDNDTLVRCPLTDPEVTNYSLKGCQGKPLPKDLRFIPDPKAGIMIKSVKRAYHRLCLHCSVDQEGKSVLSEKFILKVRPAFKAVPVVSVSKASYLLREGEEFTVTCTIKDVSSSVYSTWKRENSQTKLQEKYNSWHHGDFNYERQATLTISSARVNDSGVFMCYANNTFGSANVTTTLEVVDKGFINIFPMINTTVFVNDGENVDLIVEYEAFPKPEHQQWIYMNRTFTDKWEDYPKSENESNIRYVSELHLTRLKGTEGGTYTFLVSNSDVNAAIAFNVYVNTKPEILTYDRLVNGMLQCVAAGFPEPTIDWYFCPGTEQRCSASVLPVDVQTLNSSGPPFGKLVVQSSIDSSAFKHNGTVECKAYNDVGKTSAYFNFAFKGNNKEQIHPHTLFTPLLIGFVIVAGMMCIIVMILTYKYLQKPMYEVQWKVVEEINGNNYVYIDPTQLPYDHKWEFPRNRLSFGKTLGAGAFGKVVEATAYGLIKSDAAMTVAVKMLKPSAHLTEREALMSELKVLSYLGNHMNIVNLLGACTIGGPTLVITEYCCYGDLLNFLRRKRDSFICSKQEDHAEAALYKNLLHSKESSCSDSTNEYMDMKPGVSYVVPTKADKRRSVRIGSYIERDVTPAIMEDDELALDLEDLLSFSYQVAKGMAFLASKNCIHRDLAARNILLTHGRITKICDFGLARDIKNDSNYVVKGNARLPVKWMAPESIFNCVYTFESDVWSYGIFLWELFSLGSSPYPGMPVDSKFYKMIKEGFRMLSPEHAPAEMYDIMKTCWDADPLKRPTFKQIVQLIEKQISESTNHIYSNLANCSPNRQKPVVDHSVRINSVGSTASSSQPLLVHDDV
Chain of Vascular endothelial growth factor receptor 3 (P35916 whole entry): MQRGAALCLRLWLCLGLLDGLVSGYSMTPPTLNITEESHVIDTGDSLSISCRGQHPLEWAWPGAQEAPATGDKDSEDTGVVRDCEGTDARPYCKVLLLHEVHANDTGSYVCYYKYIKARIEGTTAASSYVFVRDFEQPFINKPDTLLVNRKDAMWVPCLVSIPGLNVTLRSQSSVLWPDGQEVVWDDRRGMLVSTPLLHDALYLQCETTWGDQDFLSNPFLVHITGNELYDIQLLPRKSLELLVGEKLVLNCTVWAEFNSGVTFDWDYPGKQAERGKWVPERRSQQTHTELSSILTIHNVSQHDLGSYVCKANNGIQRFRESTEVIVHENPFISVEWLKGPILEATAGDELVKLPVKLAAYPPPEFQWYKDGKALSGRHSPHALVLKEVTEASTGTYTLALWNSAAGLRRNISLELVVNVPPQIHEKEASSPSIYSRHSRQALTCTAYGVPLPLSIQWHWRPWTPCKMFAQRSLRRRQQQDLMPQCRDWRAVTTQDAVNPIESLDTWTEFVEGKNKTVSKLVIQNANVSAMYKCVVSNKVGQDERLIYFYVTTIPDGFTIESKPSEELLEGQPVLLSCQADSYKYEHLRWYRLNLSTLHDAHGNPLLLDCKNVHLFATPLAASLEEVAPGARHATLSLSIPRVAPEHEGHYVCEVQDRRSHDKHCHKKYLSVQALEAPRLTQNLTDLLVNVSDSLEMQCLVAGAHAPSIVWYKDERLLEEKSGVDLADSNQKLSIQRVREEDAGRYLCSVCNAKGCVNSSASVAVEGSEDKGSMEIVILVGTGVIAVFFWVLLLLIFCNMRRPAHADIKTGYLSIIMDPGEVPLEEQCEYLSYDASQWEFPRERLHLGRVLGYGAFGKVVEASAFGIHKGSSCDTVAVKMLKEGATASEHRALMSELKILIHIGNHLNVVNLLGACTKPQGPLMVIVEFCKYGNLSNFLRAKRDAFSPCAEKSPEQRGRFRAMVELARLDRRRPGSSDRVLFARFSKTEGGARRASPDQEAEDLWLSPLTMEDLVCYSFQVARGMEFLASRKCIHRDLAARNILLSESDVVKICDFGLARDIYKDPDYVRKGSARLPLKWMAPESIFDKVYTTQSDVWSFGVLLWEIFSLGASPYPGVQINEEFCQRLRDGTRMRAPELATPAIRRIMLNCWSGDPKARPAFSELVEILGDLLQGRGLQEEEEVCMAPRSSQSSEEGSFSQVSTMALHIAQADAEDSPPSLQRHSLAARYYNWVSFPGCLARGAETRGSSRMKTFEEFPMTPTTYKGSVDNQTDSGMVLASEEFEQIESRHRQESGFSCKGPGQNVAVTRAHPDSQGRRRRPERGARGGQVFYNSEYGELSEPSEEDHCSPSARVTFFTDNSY

For `COCC/C(=N\S(=O)(=O)Cc1ccc(Cl)cc1)Nc1ccc(Oc2ccnc3cc(OCCCN4CCOCC4)c(OC)cc23)c(F)c1`, the Activity [1] was “Non-Toxic”, the IC50 (HUVEC) was 1.35 µM and the Activity [2] was “Non-Toxic”. For the same molecule, the Activity (A549 [3]) was 30.99%, the IC50 [4] was 0.412 µM and the half-life [5] was 1.8 h. It also gave a selectivity ratio [6] of 19.1, a survival at 360 h [7] of 100% and an IC50 [8] of 0.00426 µM. For the same molecule, the IC50 [9] was 0.384 µM, the Activity (A549 [10]) was 15.69% and the IC50 [11] was 0.358 µM. The IC50 [12] was 0.00728 µM.
